Source: PubChem BioAssay
This is a sample that favours compounds with a hit; in the whole collection about 3.5% have one here.
MrgX1 ag – agonists of human MrgX1 receptor, primary screen, HEK293 cells, Fluo-4 calcium flux; Fluo-4 calcium fluorescence, agonist mode; stronger effect = higher value; 310,000 tested, 0.44% active; AID 588627, 2011; Mas-related G-protein coupled receptor member X1 (Homo sapiens), Q96LB2; B-score at 10 µM;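 active = calcium response B-score plate-corrected fluorescence ratio at least 3 library SD, with starting fluorescence B-score inside 5 SD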
Target sequence (Q96LB2 whole entry, looked up): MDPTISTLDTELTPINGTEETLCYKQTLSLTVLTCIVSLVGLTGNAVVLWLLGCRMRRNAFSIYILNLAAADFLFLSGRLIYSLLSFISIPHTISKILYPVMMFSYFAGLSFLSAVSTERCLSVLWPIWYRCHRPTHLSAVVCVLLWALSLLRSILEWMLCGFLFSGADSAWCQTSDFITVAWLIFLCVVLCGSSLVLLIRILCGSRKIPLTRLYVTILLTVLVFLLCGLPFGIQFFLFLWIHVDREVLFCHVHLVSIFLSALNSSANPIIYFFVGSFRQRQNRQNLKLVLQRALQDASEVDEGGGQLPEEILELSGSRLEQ
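Material: MrgX1-expressing HEK293 cells; input: 15,000 cells per well; doses: test compound given as first of three sequential additions; schedule: overnight plating before 1 h dye loading; technique: Fluo-4 NW calcium-flux fluorescence, kinetic read; evaluation: baseline-normalised fluorescence change ratio, B-scored; control set: plate-wise positive and negative controls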
RGS4 block – RGS4 inhibitors, primary screen, cell-based, HEK293 M3R inducible RGS4, calcium flux | B-score at 10 µM | Regulator of G-protein signaling 4 (Homo sapiens), P49798 | Fluo-4 calcium flux; stronger effect = higher value; triggered by carbachol at its EC20 | 310,000 tested, 0.45% active;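 active = B-score, a plate-corrected calcium signal, over three deviations above library mean, with baseline fluorescence within five deviations of library mean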;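 also: RGS4 expression induced by doxycycline in cells with stable M3 receptor; B-score is computed from the integrated fluorescence ratio over baseline after carbachol; higher B-score means a larger calcium signal and so more RGS4 inhibition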
Target sequence (P49798 whole entry, looked up): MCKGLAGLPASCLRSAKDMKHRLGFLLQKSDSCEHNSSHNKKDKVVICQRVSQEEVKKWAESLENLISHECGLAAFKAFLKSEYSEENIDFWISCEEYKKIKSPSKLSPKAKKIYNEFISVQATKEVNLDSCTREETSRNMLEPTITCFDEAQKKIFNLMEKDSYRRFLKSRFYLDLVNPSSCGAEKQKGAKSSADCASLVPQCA
MrgX1 antagonist – antagonists of human MrgX1 receptor, primary screen, HEK293 cells, Fluo-4 calcium flux. Mas-related G-protein coupled receptor member X1 (Homo sapiens), Q96LB2. BAM8-22 antagonism; stronger effect = lower value. B-score at 10 µM. 310,000 tested, 1.3% active. AID 588676, 2011;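 active = calcium-response B-score plate-corrected more than 3 library SD below zero, starting fluorescence within 5 deviations, no agonist response on first addition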;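 also: peak minus trough fluorescence over baseline after final BAM8-22 challenge near maximal dose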
RGS4 act – RGS4 potentiators or activators, primary screen, cell-based, HEK293 M3R inducible RGS4, calcium flux; B-score at 10 µM; carbachol calcium flux Fluo4; stronger effect = lower value; 310,000 tested, 0.92% active;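 active = B-score of the integrated calcium signal more than 4 SD below the library mean, with starting fluorescence not abnormally high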;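 also: negative B-score means reduced calcium response which marks RGS4 activation or potentiation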
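Assay system: HEK293 FlpIn-TREx cells, stable M3R, doxycycline-inducible RGS4 / Probe or stimulus: carbachol, ECmax concentration / Times: overnight RGS4 induction, 30 min dye load 37 °C, 20 min compound RT / Signal: kinetic calcium fluorescence imaging with Fluo4-AM dye, 2 µM / Measure: Agonist-evoked peak-minus-minimum fluorescence over baseline, integrated ratio, B score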
MrgX1 allo act – positive allosteric modulators of MrgX1, primary screen, HEK293 cells, Fluo-4 calcium flux. Mas-related G-protein coupled receptor member X1 (Homo sapiens), Q96LB2. FDSS; stronger effect = higher value. B-score at 10 µM. 310,000 tested, 0.63% active. AID 588675, 2011;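 active = plate-corrected calcium response at least 3 library SD above typical, normal starting fluorescence, not activating the receptor alone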;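 also: compound read alongside a low EC10 to EC30 dose of BAM8-22 agonist; peak minus trough fluorescence over baseline measured at the second addition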
RGS4 block valid – enhanced carbachol calcium response, M3R/RGS4 cells, RGS4 inhibitor project, cell-based, validation screen, HEK293 M3R/RGS4, calcium flux; shares compounds with RGS4 block; carbachol calcium Fluo-4 fluorescence; carbachol added at its EC20; 0 = buffer wells, 100 = carbachol control; calcium response, % at 10 µM; 1,700 tested, 65% active; AID 492999, 2010;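 active = duplicate-averaged calcium response above the buffer-only control mean plus 5 SD of those controls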;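 also: integrated fluorescence ratio F max minus min over baseline F0; higher response in RGS4-induced cells means RGS4 inhibition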
M3R Ca ctr – carbachol calcium response in non-induced M3R cells, confirmation, counter-screen for RGS4 inhibitor project, cell-based, HEK293 M3R; activity (percent), % at 10 µM; AID 493000, 2010; 1,900 tested, 20% active; shares compounds with RGS4 block; carbachol calcium Fluo-4; submaximal (EC20) carbachol stimulus; buffer wells 0%, carbachol control wells 100%; call rule not given here;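 also: RGS4 induction absent so cells express M3R without RGS4; higher means more calcium signal and flags a non-specific hit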
M3R basal Ca ctr – second RGS4 inhibitor counter-screen in uninduced cells lacking carbachol | shares compounds with RGS4 block | HEK293 M3R/RGS4 non-induced, Fluo-4 calcium, no carbachol; normalised: buffer wells 0%, carbachol wells 100% | calcium response (agonist-mode artifact), % at 10 µM | 1,900 tested, 22% active | AID 493001;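 active = duplicate-averaged calcium rise in uninduced cells above buffer wells' mean plus 5 SD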
Active calls of the source: *; i = inactive; · = no result shown.

SMILES	MrgX1 ag	RGS4 block	MrgX1 antagonist	RGS4 act	MrgX1 allo act	RGS4 block valid	M3R Ca ctr	M3R basal Ca ctr
Cc1csc(NC(=O)CCCC(=O)O)c1-c1nc2ccccc2s1	i	6.2*	i	i	i	32%*	48%*	i
O=C(CSc1nc2[nH]ncc2c(=O)[nH]1)Nc1ccc(Cl)cc1	i	i	i	i	i	·	·	·
CC1(C)CC(=O)C=C(NC2CCCC(O)C2)C1 (configuration not stated)	i	i	i	i	i	·	·	·
CC(=O)c1ccc(NC(=O)CN2CCCCCC2)cc1	i	i	i	i	i	·	·	·
Cc1cccc(CC(=O)Nc2sc(C(C)C)cc2C(=O)N2CCOCC2)c1	i	i	i	i	i	·	·	·
N#C/C(=C/c1ccc([N+](=O)[O-])cc1)C(N)=O	i	6.4*	i	i	i	36%*	36%*	15%*
COc1ccc(Nc2nc(N3CCCCC3)nc(N3CCCCC3)n2)c(OC)c1	i	5.5*	i	i	i	9.0%*	i	i
O=C(NCCN1CCN(C(=O)c2ccc(F)cc2)CC1)c1ccc(F)cc1	i	i	i	i	i	·	·	·
O=C(NCc1ccc2c(c1)OCO2)NC12CC3CC(CC(C3)C1)C2	i	i	i	i	i	·	·	·
CCOc1cccc(-c2c(C(=O)N/N=C/c3ccc(C)s3)nnn2-c2nonc2N)c1	i	i	i	i	i	·	i	i
O=C1/C(=C/c2ccc(O)c([N+](=O)[O-])c2)SC(=S)N1Cc1ccccc1	i	7.8*	-5.7*	i	i	11%*	37%*	i
Cc1ccc(SCc2[nH]nc3c2C2(C(=O)Nc4ccc([N+](=O)[O-])cc42)C(C#N)=C(N)O3)cc1 (configuration not stated)	i	6.1*	i	i	i	i	i	i
COc1cc(C(=O)/C=C/c2cccnc2)ccc1O	i	11*	i	i	i	36%*	46%*	i
CCCCC1=CC2=C(c3ccco3)C(=O)C(C)(OC(=O)c3ccc(OC)cc3)C(=O)C2=CN1CCCCO (configuration not stated)	i	i	i	i	i	i	i	i
COc1ccc2[nH]c(C(O)(Cc3cccnc3)Cc3cccnc3)cc2c1	i	i	i	i	i	·	·	·
N#CC1=C2N=C(N)c3ccccc3N2C2=C(C(=O)CCC2)C1c1cccc(Cl)c1 (configuration not stated)	i	i	i	i	i	·	38%*	28%*
CC1(C)CC(=O)C(C(C2=C(O)CC(C)(C)CC2=O)c2cccs2)C(=O)C1 (configuration not stated)	i	5.7*	i	i	i	24%*	58%*	i
CCOC(=O)C1(Cc2ccccc2C)CCCN(C(=O)c2ccccn2)C1 (configuration not stated)	i	i	i	i	i	·	·	·
CNc1nc(N)c([N+](=O)[O-])c(Nc2cccc(Cl)c2)n1	i	15*	i	i	i	10%*	34%*	10%*
Cc1ccc(N=C2NC(=O)/C(=C/c3cccnc3)S2)c(C)c1	i	7.9*	i	i	i	20%*	i	i
O=C(/C=C/c1cccnc1)c1cccc(O)c1	i	12*	i	i	i	37%*	i	i
COc1cccc2sc(/N=C/N(C)C)nc12	i	i	i	i	i	·	·	·
CC(/C=N/n1c(-c2cccnc2)n[nH]c1=S)=C\c1ccco1	i	i	i	i	i	·	·	·
COc1ccc2c(c1)C(=NNc1ccc(C(=O)O)cc1)c1cc(OC)ccc1-2	i	6.7*	i	i	i	22%*	i	i
O=C(CC(c1ccccc1)c1ccco1)Nc1nccs1 (configuration not stated)	i	i	i	i	i	·	·	·
SMILES	MrgX1 ag	RGS4 block	MrgX1 antagonist	RGS4 act	MrgX1 allo act	RGS4 block valid	M3R Ca ctr	M3R basal Ca ctr
O=C(CC1C(=O)NCCN1C(=O)Nc1ccccc1)Nc1cccc(Cl)c1 (configuration not stated)	i	i	i	i	i	i	i	i
COCc1nnc(NC(=O)CCc2ccccc2)s1	i	i	i	i	i	·	i	i
COCCCNC(=S)N(CCCO)Cc1cc2cc3c(cc2[nH]c1=O)OCO3	i	i	i	i	i	·	i	i
O=C(CCN1CCN2CCCC2C1)N1c2ccccc2Sc2ccc(Cl)cc21 (configuration not stated)	i	i	i	i	i	·	·	·
O=C(CCNS(=O)(=O)c1ccccc1)N1CCN(c2ccccc2F)CC1	i	i	i	i	i	·	·	·
CN(C)C(=O)COc1ccc(C(=O)/C=C/c2cccnc2)cc1	i	5.6*	i	i	6.9*	17%*	i	i
Cc1ccc(/C=N/NC(=O)Cc2c[nH]c3ccccc23)c(C)c1	i	6.9*	i	i	i	31%*	i	42%*
O=c1[nH]c(/C=C/c2ccccc2Cl)c([N+](=O)[O-])c(=O)[nH]1	i	10*	i	i	i	44%*	42%*	i
O=C(CNC(=O)c1ccccc1)OC1CCCCC1	i	i	i	i	i	·	·	·
CC(=O)N(C(C)=O)S(=O)(=O)c1ccc(N=NN2CCCCC2)cc1	i	i	i	i	i	·	·	·
COc1ccc(Oc2ncccc2[N+](=O)[O-])cc1	i	13*	i	i	i	i	i	i
